Columns and labels:
[1] = Area under concentration time curve in brain of mice following peroral administration of 10 mg/kg of the compound; type: ADME, organism-based; design: dose 10 mg/kg, route oral; details: mouse, in vivo, po
In short: (§1)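 DIO mice given a single 10 mg/kg oral dose in 1% Tween-80 in water. Plasma and brain drug levels were measured over time. Cmax is the average of the three mice with the highest concentrations. AUC0-t was calculated by the linear trapezoidal rule, and the residual area (Ct/β) was added to give AUC0-∞. C12h is the brain level at 12 h postdose.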

[2] = target: T1, Melanin-concentrating hormone receptor 1 (Homo sapiens, UniProt Q99705); assay: Inhibition of melanin concentrating hormone receptor 1-mediated [Ca2+] release in human neuronal IMR-32 cells; type: functional, cell-based
[3] = Area under concentration time curve in plasma of mice following peroral administration of 10 mg/kg of the compound; type: ADME, organism-based; design: dose 10 mg/kg, route oral; details: mouse, in vivo, po; in short: as §1
[4] = target: T1, Melanin-concentrating hormone receptor 1; assay: Inhibition of melanin concentrating hormone receptor 1 from human neuronal IMR-32 cells; type: cell-based
[5] = Maximum concentration in brain of mice following peroral administration at 10 mg/kg; n=3; type: ADME, organism-based; design: dose 10 mg/kg, route oral; details: mouse, po; in short: as §1
[6] = Area under concentration time curve in plasma of mice following peroral administration at 10 mg/kg; n=3; type: ADME, organism-based; design: dose 10 mg/kg, route oral; details: mouse, in vivo, po; in short: as §1
[7] = Maximum concentration in brain of mice at 12 hours following peroral administration at 10 mg/kg; n=3; type: ADME, organism-based; design: dose 10 mg/kg, route oral; details: mouse, po; in short: as §1
[8] = Area under concentration time curve in brain of mice following peroral administration at 10 mg/kg; n=3; type: ADME, organism-based; design: dose 10 mg/kg, route oral; details: mouse, in vivo, po; in short: as §1
[9] = Concentration in plasma of mice,1 hour after administration of final dose at 30 mg/kg, twice a day; type: ADME, organism-based; design: dose 30 mg/kg; details: mouse, read-out: Cmax
In short: (§2)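 DIO mice received the test compound orally, bid, in 1% Tween-80 in water for 14 days. Plasma and brain drug concentrations were measured 1 h (taken as Cmax) or 17 h after the final dose on day 14. Mean ± SEM, n = 3.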

Mus musculus [10] = assay: Change in body weight of mice on day 14 following peroral administration at 10 mg/kg, twice a day; n = 12; body weight at day 0 = 44.7 g; type: functional; details: route oral
In short: (§3)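 Chronic study in DIO mice fed a high-fat diet ad libitum. Dosing was by oral gavage, bid for 14 days, in 4 mL/kg of 1% Tween-80 in water, with vehicle controls. Body weight and food intake were recorded on days 1, 4, 7, 11 and 14. Body-weight change is in grams relative to day 0, and % change is relative to vehicle. Mean ± SEM, n = 12.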

[11] = Concentration in plasma of mice,17 hours after administration of final dose at 30 mg/kg, twice a day; type: ADME, organism-based; design: dose 30 mg/kg; details: mouse, read-out: Cmax; in short: as §2
[12] = Concentration in plasma of mice,1 hour after administration of final dose at 10 mg/kg, twice a day; type: ADME, organism-based; design: dose 10 mg/kg; details: mouse, read-out: Cmax; in short: as §2
Mus musculus [13] = assay: Change in body weight of mice on day 14 following peroral administration at 30 mg/kg, twice a day; n = 12; body weight at day 0 = 45 g; type: functional; details: route oral; in short: as §3
[14] = Concentration in brain of mice,17 hours after administration of final dose at 10 mg/kg, twice a day; type: ADME, organism-based; design: dose 10 mg/kg; details: mouse, read-out: Cmax; in short: as §2
[15] = Concentration in plasma of mice,17 hours after administration of final dose at 10 mg/kg, twice a day; type: ADME, organism-based; design: dose 10 mg/kg; details: mouse, read-out: Cmax; in short: as §2
Mus musculus [16] = assay: Body weight of mice on day 14 following peroral administration at 10 mg/kg, twice a day; n = 12; type: functional; details: route oral; in short: as §3
[17] = Concentration in brain of mice,1 hour after administration of final dose at 10 mg/kg, twice a day; type: ADME, organism-based; design: dose 10 mg/kg; details: mouse, read-out: Cmax; in short: as §2
[18] = Concentration in brain of mice,17 hours after administration of final dose at 30 mg/kg, twice a day; type: ADME, organism-based; design: dose 30 mg/kg; details: mouse, read-out: Cmax; in short: as §2
Mus musculus [19] = assay: Body weight of mice on day 14 following peroral administration at 30 mg/kg, twice a day; n = 12; type: functional; details: route oral; in short: as §3
[20] = Concentration in brain of mice,1 hour after administration of final dose at 30 mg/kg, twice a day; type: ADME, organism-based; design: dose 30 mg/kg; details: mouse, read-out: Cmax; in short: as §2
[21] = Maximum concentration of the compound in brain of mice following peroral administration at 10 mg/kg; n=3; type: ADME, organism-based; design: dose 10 mg/kg, route oral; details: mouse, po; in short: as §1
Mus musculus [22] = assay: Change in body weight of mice on day 14 following peroral administration at 10 mg/kg, 4 times a day; n = 12; body weight at day 0 = 43.2 g; type: functional; details: route oral
Mus musculus [23] = assay: Body weight of mice on day 14 following peroral administration at 10 mg/kg, 4 times a day; n = 12; type: functional; details: route oral

T1 sequence (Q99705 whole entry): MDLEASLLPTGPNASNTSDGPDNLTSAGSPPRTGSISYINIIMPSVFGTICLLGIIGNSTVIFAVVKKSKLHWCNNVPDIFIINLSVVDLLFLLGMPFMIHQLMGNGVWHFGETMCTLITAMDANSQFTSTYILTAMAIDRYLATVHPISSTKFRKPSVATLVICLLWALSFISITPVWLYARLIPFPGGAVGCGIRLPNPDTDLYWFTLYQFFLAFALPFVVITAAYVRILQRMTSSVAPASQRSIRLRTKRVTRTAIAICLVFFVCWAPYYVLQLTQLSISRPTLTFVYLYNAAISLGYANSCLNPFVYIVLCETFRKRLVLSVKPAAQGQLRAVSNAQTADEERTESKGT

| SMILES | IC50 [2] [nM] | IC50 [4] [nM] | Cmax [5] [ng/g] | AUC [6] [µg/h/g] | Cmax [7] [ng/g] | AUC [8] [µg/h/g] | further results |
| --- | --- | --- | --- | --- | --- | --- | --- |
| O=C(CNCc1ccc(Oc2ccccc2)cc1)Nc1ccc2ncn(CCN3CCCC3)c2c1 | 1810 | 299 |  |  |  |  | AUC [1]: 0.674 µg/h/g; AUC [3]: 1.16 µg/h/mL |
| O=C(Cc1ccc(OCc2ccccc2)cc1)Nc1cccc2nn(CCN3CCCC3)cc12 | 287 | 41.4 | 214 | 2.09 | 12.3 | 0.214 |  |
| O=C(Cc1ccc(OCc2ccccc2)cc1)Nc1ccc2c(c1)ncn2CCN1CCCC1 | > 10000 | 772 |  |  |  |  |  |
| O=C(Cc1ccc(OCc2ccccc2)cc1)Nc1ccc2cn(CCN3CCCC3)nc2c1 | 874 | 146 |  |  |  |  |  |
| O=C(Cc1ccc(OCc2ccccc2)cc1)Nc1ccc2cnn(CCN3CCCC3)c2c1 | 11 | 1.4 | 177 | 2.12 | 29 | 1.33 | concentration at 1 h [9]: 824 ng/mL; Activity (Mus musculus [10]): -8.25%; concentration at 17 h [11]: 2.23 ng/mL; concentration at 1 h [12]: 168 ng/mL; Activity (Mus musculus [13]): -15.2%; concentration at 17 h [14]: 7.02 ng/mL; concentration at 17 h [15]: 0.39 ng/mL; Body weight (Mus musculus [16]): 42.6 g; concentration at 1 h [17]: 115 ng/mL; concentration at 17 h [18]: 5.35 ng/mL; Body weight (Mus musculus [19]): 39.7 g; concentration at 1 h [20]: 233 ng/mL |
| O=C(Cc1ccc(OCc2ccccc2)cc1)Nc1ccc2nn(CCN3CCCC3)cc2c1 | > 10000 | 1990 |  |  |  |  |  |
| O=C(Cc1ccc(OCc2ccccc2)cc1)Nc1ccc2c(cnn2CCN2CCCC2)c1 | > 10000 | 558 | 4260 | 8.51 | 76 | 10.4 |  |
| O=C(Cc1ccc(OCc2ccccc2)cc1)Nc1ccc2ccn(CCN3CCCC3)c2c1 | 1470 | 22 |  |  |  |  | AUC [1]: 0.348 µg/h/g; AUC [3]: 1.37 µg/h/mL |
| O=C(Cc1ccc(OCc2ccccc2)cc1)Nc1cccc2c1cnn2CCN1CCCC1 | 71 | 24.5 | 464 | 0.611 | 8.11 | 1.18 |  |
| O=C(Cc1ccc(OCc2ccccc2)cc1)Nc1ccc2ncn(CCN3CCCC3)c2c1 | > 10000 | 161 |  | 0.937 |  | 0.244 | Cmax [21]: 54.4 ng/g |
| CCN[C@@H](C)Cc1cccc(C(F)(F)F)c1 [DEXFENFLURAMINE] |  |  |  |  |  |  | Activity (Mus musculus [22]): -10.1%; Body weight (Mus musculus [23]): 40.4 g |
